Experimental findings from ChEMBL document CHEMBL5661969, “Preclinical evaluation of a potent novel DNA-dependent protein kinase inhibitor NU7441” (Cancer Res, 2006) are described below.

Data set [1] deals with T1, DNA-dependent protein kinase catalytic subunit (Homo sapiens, UniProt P78527). The data set can be described thus: Inhibition of DNA-PK in human HCT-116 cells assessed as potentiation of ionizing radiation-induced cytotoxicity relative to radiation alone. The data set is classed as cell-based.
Data set [2] concerns the target T1, DNA-dependent protein kinase catalytic subunit. The data set can be described thus: Inhibition of DNA-PK in human HCT-116 cells assessed as potentiation of etoposide-induced cytotoxicity relative to etoposide alone. The class given is cell-based.
The target is the same in data set [3]. Nature of the data set: Inhibition of DNA-PK in human SW480 cells assessed potentiation of ionizing radiation-induced cytotoxicity by measuring ratio of cytotoxic agent required to kill 90% of the cells in the absence and presence of compound. The class given is cell-based.
Data set [4] is described as follows: Inhibition of ATM in Chinese hamster DNA-PK proficient V3-YAC cells assessed as potentiation of ionizing radiation-induced cytotoxicity by measuring fold change in radiation LD90 at 10 umol/L preincubated for 1 hr followed by gamma-irradiation and measured after 16 hrs by crystal violet staining based assay relative to radiation alone. Further details: species or system Cricetulus griseus. The settings on record: dose 10 µmol/L; time 17 hrs; condition cancer.

Data set [5] can be described thus: Inhibition of ATM in Chinese hamster DNA-PK proficient V3-YAC cells assessed as potentiation of etoposide-induced cytotoxicity by measuring fold change in etoposide LD90 at 10 umol/L measured after 16 hrs by crystal violet staining based assay relative to etoposide alone. Further details: species or system Cricetulus griseus. The settings on record: dose 10 µmol/L, condition cancer.

Data set [6] in a line: Cytotoxicity against Chinese hamster DNA-PK deficient V3 cells assessed as increase in etoposide-induced cytotoxicity by measuring fold change in etoposide LD90 at 10 umol/L measured after 16 hrs by crystal violet staining based assay relative to etoposide alone. The settings on record: v3, 16 h, 10 µM, dose 10 µmol/L. The data set is classed as toxicity, cell-based, Cricetulus griseus.

The subject of data set [7] is SW-620. Nature of the data set: Cell cycle arrest in human SW620 cells assessed as increase in G2-M-phase cell population at 10 nM measured after 16 hrs by propidium iodide staining based flow cytometry relative to control. The data set is classed as functional.
The subject of data set [8] is SW-620. The data set can be described thus: Cell cycle arrest in human SW620 cells assessed as reduction in S-phase cell population at 10 nM measured after 16 hrs by propidium iodide staining based flow cytometry. The data set is classed as functional. Background: Flow cytometry measures light scatter and fluorescence of single cells or particles in a stream.
The nature of data set [9]: Toxicity in human SW620 cell xenografted athymic nude CD1 mouse assessed as maximum body weight loss at 11.35 mg/kg, ip administered 5 times daily for 5 days relative to control. The data set is classed as organism-based, SW-620. The settings on record: in vivo, 120 h, time 5 day. For orientation: A xenograft is tissue or cells of one species grown in another, often human tumour cells in immunodeficient mice.

Data set [10] relates to SW-620. The data set can be described thus: Antitumor activity against human SW620 cells xenografted in athymic nude CD1 mouse assessed as tumor growth delay at 11.35 mg/kg, ip administered 5 times daily for 5 days. The settings on record: time 5 day. The data set is classed as functional.
The nature of data set [11]: Cytotoxicity against Chinese hamster DNA-PK deficient V3 cells assessed as reduction in cell survival measured after 16 hrs by crystal violet staining based assay. The data set is classed as toxicity, Cricetulus griseus. The settings on record: v3, 16 h. The essentials: (§1)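 V3 (DNA-PKcs-deficient CHO) and V3-YAC (human DNA-PKcs YAC, kept on G-418 500 μg/mL) cells were grown in RPMI/10% FBS. Exponential cells were exposed to agent in 0.5% DMSO for 16 h, then trypsinized and reseeded at 100–100,000 per dish in drug-free medium. Colonies were stained with crystal violet after 10–14 days and counted. Survival is relative to 0.5% DMSO controls.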

A short description of data set [12]: Cytotoxicity against Chinese hamster DNA-PK proficient V3-YAC cells assessed as reduction in cell survival measured after 16 hrs by crystal violet staining based assay. The data set is classed as toxicity, Cricetulus griseus. In a few lines:
as §1

The nature of data set [13]: Selectivity ratio of LD90 for cytotoxicity against Chinese hamster DNA-PK proficient V3-YAC cells to LD90 for cytotoxicity against Chinese hamster DNA-PK deficient V3 cells. The class given is toxicity, cell-based, Cricetulus griseus. The essentials:
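Clonogenic survival of V3 and V3-YAC Chinese hamster ovary cells, RPMI/10% FBS, V3-YAC kept under G-418 at 500 μg/mL. Colonies read 10–14 days later. LD90 is the dose or concentration killing 90%, and the LD90 ratio gives the fold change.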

The subject of data set [14] is SW-620. Nature of the data set: Induction of DNA damage in human SW620 cells assessed as increase in formation of gamma-H2AX phosphorylation foci per cell at 1 umol/L preincubated for 1 hr followed by compound washout and measured after 30 mins by DAPI staining based immunofluorescence microscopic analysis. The data set is classed as functional. The settings on record: dose 1 µmol/L. In a few lines:
(§2)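 SW620 cells on coverslips at 50–70% confluence, preincubated 1 h ± 1 μmol/L agent, then 1 μmol/L etoposide for 1 h, washed three times, and kept ± agent for up to 24 h. Fixation in −20 °C methanol, then anti-γH2AX Ser139 antibody with FITC secondary and DAPI mounting. Foci counted in 30 nuclei from three areas per sample, in triplicate.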

In data set [15] the test system is SW-620. Nature of the data set: Induction of DNA damage in human SW620 cells assessed as loss of gamma-H2AX phosphorylation foci formation at 1 umol/L preincubated for 1 hr followed by compound washout and measured after 4 hrs by DAPI staining based immunofluorescence microscopic analysis relative to control. The data set is classed as functional. The settings on record: dose 1 µmol/L, at 1 µM. In a few lines:
as §2

The test system of data set [16] is SW-620. Nature of the data set: Induction of DNA damage in human SW620 cells assessed as loss of gamma-H2AX phosphorylation foci formation at 1 umol/L preincubated for 1 hr followed by compound washout and measured after 16 hrs by DAPI staining based immunofluorescence microscopic analysis relative to control. The data set is classed as functional. The settings on record: dose 1 µmol/L, at 1 µM. In a few lines: as §2

Data set [17] deals with SW-620. Nature of the data set: Cell cycle arrest in human SW620 cells assessed as increase in G2-M-phase cell population at 0.1 uM measured after 16 hrs by propidium iodide staining based flow cytometry relative to control. The data set is classed as functional.
The test system of data set [18] is SW-620. Nature of the data set: Cell cycle arrest in human SW620 cells assessed as reduction in S-phase cell population at 0.1 uM measured after 16 hrs by propidium iodide staining based flow cytometry. The data set is classed as functional.

The structures appear in SMILES notation. Activity calls are given as the source filed them. No cut-off for these calls is given here.

T1 sequence (P78527 whole entry): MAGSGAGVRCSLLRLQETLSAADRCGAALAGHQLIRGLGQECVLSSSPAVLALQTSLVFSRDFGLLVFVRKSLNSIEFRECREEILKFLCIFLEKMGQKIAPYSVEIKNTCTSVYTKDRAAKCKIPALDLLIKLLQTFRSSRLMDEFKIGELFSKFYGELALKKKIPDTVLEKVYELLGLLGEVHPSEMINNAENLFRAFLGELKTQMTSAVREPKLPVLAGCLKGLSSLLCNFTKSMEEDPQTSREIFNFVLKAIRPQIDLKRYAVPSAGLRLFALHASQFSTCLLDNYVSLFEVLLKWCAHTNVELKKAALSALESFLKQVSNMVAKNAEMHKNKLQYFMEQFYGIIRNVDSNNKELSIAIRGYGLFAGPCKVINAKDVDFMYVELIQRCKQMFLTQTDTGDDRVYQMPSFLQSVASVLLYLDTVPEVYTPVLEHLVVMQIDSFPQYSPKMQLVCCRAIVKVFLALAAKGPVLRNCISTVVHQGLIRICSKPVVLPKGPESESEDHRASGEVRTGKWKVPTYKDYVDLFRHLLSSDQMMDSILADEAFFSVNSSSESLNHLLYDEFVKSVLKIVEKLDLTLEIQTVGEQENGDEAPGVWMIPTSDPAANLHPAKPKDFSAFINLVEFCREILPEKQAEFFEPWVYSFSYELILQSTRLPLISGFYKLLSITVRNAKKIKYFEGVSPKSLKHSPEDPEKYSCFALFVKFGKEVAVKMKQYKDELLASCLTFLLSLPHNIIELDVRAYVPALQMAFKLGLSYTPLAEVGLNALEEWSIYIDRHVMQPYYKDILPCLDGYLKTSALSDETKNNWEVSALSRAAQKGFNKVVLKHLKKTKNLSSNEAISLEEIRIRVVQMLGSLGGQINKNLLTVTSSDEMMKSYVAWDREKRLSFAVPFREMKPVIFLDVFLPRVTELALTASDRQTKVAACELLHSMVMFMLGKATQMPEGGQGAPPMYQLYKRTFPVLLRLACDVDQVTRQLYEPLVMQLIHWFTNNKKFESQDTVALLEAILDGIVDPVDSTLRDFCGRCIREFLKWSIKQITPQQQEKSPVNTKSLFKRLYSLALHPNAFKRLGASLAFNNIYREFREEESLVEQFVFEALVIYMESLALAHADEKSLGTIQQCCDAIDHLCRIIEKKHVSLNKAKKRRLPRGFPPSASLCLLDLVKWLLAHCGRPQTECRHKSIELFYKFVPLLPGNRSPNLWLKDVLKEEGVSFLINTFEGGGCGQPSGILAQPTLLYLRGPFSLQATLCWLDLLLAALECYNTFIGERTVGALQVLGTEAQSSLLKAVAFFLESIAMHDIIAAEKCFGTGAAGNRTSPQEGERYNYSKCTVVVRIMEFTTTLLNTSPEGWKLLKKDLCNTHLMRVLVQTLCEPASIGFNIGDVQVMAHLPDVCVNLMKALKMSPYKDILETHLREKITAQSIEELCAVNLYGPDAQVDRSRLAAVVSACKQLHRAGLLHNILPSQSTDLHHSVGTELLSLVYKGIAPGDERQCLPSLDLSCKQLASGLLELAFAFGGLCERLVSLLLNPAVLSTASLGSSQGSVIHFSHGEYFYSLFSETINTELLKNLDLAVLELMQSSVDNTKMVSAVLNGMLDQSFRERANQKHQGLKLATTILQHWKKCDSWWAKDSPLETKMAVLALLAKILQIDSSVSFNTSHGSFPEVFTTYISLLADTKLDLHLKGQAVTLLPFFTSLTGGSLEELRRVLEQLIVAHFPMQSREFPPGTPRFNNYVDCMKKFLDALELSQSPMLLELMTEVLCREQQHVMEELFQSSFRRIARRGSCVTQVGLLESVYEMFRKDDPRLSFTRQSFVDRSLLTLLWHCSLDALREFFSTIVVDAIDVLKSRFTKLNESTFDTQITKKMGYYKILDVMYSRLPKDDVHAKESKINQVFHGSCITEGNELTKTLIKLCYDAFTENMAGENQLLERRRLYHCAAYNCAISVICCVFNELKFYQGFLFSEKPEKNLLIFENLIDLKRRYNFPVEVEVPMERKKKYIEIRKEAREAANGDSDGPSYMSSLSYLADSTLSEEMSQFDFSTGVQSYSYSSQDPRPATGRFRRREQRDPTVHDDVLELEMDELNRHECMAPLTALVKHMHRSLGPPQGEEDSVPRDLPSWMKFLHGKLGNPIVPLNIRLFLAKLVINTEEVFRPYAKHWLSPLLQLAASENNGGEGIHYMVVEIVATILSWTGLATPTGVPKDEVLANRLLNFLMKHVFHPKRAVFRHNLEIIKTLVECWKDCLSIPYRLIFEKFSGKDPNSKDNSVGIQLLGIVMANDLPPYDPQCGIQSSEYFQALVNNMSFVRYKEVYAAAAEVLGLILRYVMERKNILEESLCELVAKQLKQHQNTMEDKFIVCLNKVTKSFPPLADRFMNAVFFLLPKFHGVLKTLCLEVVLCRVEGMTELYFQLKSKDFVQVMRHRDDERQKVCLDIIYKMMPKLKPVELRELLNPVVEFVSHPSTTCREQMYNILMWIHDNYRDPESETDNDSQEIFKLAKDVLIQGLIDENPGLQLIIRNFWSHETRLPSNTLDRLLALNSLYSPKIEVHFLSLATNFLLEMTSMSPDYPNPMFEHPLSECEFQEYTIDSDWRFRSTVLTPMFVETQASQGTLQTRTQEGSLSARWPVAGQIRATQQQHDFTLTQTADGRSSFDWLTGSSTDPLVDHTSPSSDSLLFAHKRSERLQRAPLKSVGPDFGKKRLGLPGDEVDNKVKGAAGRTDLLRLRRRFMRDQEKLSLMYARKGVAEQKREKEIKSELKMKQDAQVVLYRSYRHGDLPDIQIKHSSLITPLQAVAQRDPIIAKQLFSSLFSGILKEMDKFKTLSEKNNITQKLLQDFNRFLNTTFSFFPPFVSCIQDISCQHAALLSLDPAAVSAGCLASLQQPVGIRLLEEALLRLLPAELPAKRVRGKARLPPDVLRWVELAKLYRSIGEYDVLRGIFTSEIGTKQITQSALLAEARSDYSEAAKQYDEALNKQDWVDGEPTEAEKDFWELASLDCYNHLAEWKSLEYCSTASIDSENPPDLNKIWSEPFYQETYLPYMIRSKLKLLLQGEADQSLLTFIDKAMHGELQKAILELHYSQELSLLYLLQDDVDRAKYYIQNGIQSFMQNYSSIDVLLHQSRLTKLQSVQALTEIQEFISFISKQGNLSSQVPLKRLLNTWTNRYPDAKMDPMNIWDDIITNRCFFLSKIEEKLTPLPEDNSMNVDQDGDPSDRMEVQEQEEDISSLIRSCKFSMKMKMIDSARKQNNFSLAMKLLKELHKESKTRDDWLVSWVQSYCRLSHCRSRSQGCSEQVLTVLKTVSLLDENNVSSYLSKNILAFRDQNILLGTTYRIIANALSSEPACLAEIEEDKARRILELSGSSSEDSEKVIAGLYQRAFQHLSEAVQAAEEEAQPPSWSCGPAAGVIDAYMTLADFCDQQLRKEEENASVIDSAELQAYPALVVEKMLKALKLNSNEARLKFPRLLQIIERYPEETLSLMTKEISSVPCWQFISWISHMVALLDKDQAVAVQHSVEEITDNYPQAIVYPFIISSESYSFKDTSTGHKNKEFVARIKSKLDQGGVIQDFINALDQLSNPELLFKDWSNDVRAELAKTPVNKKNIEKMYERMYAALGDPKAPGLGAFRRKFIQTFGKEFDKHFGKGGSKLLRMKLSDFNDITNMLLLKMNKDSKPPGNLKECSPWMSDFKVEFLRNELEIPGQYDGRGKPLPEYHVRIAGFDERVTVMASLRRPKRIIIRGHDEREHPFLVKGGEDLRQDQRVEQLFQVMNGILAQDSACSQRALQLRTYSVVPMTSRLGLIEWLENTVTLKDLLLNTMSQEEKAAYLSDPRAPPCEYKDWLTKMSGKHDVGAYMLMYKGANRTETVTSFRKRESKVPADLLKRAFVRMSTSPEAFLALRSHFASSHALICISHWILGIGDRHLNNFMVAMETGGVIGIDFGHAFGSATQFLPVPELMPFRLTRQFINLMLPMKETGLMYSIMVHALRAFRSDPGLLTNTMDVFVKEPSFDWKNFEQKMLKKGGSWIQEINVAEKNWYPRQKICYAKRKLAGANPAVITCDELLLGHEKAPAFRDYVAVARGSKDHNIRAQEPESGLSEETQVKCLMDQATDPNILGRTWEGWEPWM

Consider `CC(=O)c1ccc(N2CCOCC2)cc1O`, for which the fold change (FC) came to 4 in data set [1] and 15 in [2].
With `O=c1cc(N2CCOCC2)oc2c(-c3ccccc3)cccc12`, the Ratio in [3] is 1.9.
On to `O=c1cc(-c2cccc3c2Sc2ccccc2S3)oc(N2CCOCC2)c1` [KU-55933], for which the “fold change (FC)” value is 2 in data set [4], 6 in [5] and 6 in data set [6].
As to `COc1cccc2c1C(=O)c1c(O)c3c(c(O)c1C2=O)C[C@@](O)(C(=O)CO)C[C@@H]3O[C@H]1C[C@H](N)[C@H](O)[C@H](C)O1` [DOXORUBICIN], the Activity in the data set with SW-620 [7] is reported as 158%. Also, the result in the data set with SW-620 [8] was Active.
Consider `COc1cc([C@@H]2c3cc4c(cc3[C@@H](O[C@@H]3O[C@@H]5CO[C@@H](C)O[C@H]5[C@H](O)[C@H]3O)[C@H]3COC(=O)[C@H]23)OCO4)cc(OC)c1OP(=O)(O)O` [ETOPOSIDE PHOSPHATE], for which the Activity in data set [9] worked out at 6%. Further, the Time with SW-620 [10] was found to be 2.7 days.
As for `COC[C@H]1OC(=O)c2coc3c2[C@@]1(C)C1=C(C3=O)[C@@H]2CCC(=O)[C@@]2(C)C[C@H]1OC(C)=O`, the Ratio in data set [3] was 2.8.
Regarding `COc1cc([C@@H]2c3cc4c(cc3[C@@H](O[C@@H]3O[C@@H]5CO[C@@H](C)O[C@H]5[C@H](O)[C@H]3O)[C@H]3COC(=O)[C@H]23)OCO4)cc(OC)c1O` [ETOPOSIDE], the LD90 in [11] worked out at 0.6 µmol/L; in data set [12], 1.8 µmol/L. In addition, the selectivity ratio in data set [13] came to 3. The Activity in the data set with SW-620 [14] amounted to 22; in the data set on SW-620 [15], 39%; in the data set on SW-620 [16], 5.3%; in the data set with SW-620 [17], 83%. In addition, the result in the data set with SW-620 [18] was Active.
